For one compound, Activity results are on record in ChEMBL document CHEMBL5038571, “Design and Synthesis of EZH2-Based PROTACs to Degrade the PRC2 Complex for Targeting the Noncatalytic Activity of EZH2” (J Med Chem, 2021).

For assay [1], the target named is T1, Protein cereblon/Histone-lysine N-methyltransferase EZH2 (Homo sapiens) (UniProt Q15910+Q96SW2). Kind of assay: PROTAC activity at CRBN E3 ligase/EZH2 in PRC2 complex in human WSUDLCL2 cells assessed as induction of SUZ12 degradation at 10 uM incubated for 48 hrs by Western blot analysis. The format is cell-based. Background: Immunoblotting shows a protein as a band on a membrane.

For assay [2], the target named is T1, Protein cereblon/Histone-lysine N-methyltransferase EZH2 (Homo sapiens). Kind of assay: PROTAC activity at CRBN E3 ligase/EZH2 in PRC2 complex in human SK-OV-3 cells assessed as induction of RpAb48 degradation by measuring reduction in RpAb48 protein level at 1 uM incubated for 48 hrs by Western blot analysis. The format is cell-based. Summed up: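 Cells cultured in DMEM or RPMI 1640 with 10% FBS and 1% penicillin-streptomycin, 37 °C, 5% CO2; exposed to 1 μM compound for 48 h. Lysates run on SDS-PAGE and transferred to nitrocellulose. Blocked 2 h in 5% skim milk, primary antibody overnight at 4 °C, then secondary antibody. Chemiluminescent detection of PRC2 subunits and H3K27me3.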

For assay [3], the system named is NCI-H1299. Kind of assay: Antiproliferative activity against human NCI-H1299 cells harboring SWI/SNF mutant assessed as inhibition of cell growth at 10 uM treated for 9 days by optical microscopic analysis. The format is functional, cell-based. The note with it: time 9.0 day. Summed up:
(§1)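 Cells seeded at 5 × 10³ per well, grown 24 h, then exposed to compound at 10 μM for 9 days with medium refreshed. Cells were photographed and counted on days 1, 3, 5, 7 and 9. For lines 1-2, EZH2-targeting or control shRNA was induced in the cells. Mean SD of three independent experiments; t-test against control.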

The target in assay [4] is T1, Protein cereblon/Histone-lysine N-methyltransferase EZH2 (Homo sapiens). The assay can be described thus: PROTAC activity at CRBN E3 ligase/EZH2 in PRC2 complex in human A2780 cells assessed as induction of EED degradation by measuring reduction in EED protein level at 1 uM incubated for 48 hrs by Western blot analysis. The format is cell-based. Summed up: (§2)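 Cancer cell lines exposed to 1 μM compound for 48 h. Lysates immunoblotted (SDS-PAGE, nitrocellulose, 5% milk block, primary antibody overnight at 4 °C) for EZH2, SUZ12, EED, RbAp48 and H3K27me3. Bands quantified by densitometry and normalized to GAPDH.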

The subject of assay [5] is A549. Kind of assay: Antiproliferative activity against EZH2-knockdown human A549 cells assessed as inhibition of cell growth at 10 uM treated for 9 days by optical microscopic analysis. The format is functional, cell-based. The following applies: time 9.0 day. Summed up:
as §1

Assay [6] has as its target T1, Protein cereblon/Histone-lysine N-methyltransferase EZH2 (Homo sapiens). Kind of assay: PROTAC activity at CRBN E3 ligase/EZH2 in PRC2 complex in human A2780 cells assessed as induction of SUZ12 degradation by measuring reduction in SUZ12 protein level at 1 uM incubated for 48 hrs by Western blot analysis. The format is cell-based. Summed up: as §2
Assay [7] relates to A549. Kind of assay: Downregulation of TACC3 mRNA expression in human A549 cells at 10 uM incubated for 48 hrs by qRT-PCR analysis. The format is functional, cell-based. Summed up:
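Cells treated 48 h. Total RNA extracted with Trizol, reverse-transcribed, and SYBR RT-qPCR run: 95 °C 30 s, then 40 cycles of 95 °C 6 s and 60 °C 20 s. mRNA normalized to the DMSO-treated group. Mean SD of three independent experiments, t-test versus DMSO.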
A general note: In qPCR the cycle at which signal appears reflects the starting amount.

The target in assay [8] is T1, Protein cereblon/Histone-lysine N-methyltransferase EZH2 (Homo sapiens). Kind of assay: PROTAC activity at CRBN E3 ligase/EZH2 in PRC2 complex in human WSUDLCL2 cells assessed as reduction in H3K27me3 level at 1 uM incubated for 48 hrs by Western blot analysis relative to control. The format is cell-based. Further details: scale not given: the % may be the effect or the level left. Summed up: (§3)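 WSU-DLCL-2 cells treated 48 h (1 μM for the single-concentration screen), lysed; SDS-PAGE, nitrocellulose transfer, 5% milk block, primary antibody 4 °C overnight, chemiluminescence. Bands quantified by densitometry, normalized to GAPDH, expressed relative to DMSO-treated cells; mean ± SD of three independent experiments, t-test.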

The target of assay [9] is Histone-binding protein RBBP4 (Homo sapiens) (UniProt Q09028). Kind of assay: Binding affinity to RbAp48 in human WSUDLCL2 cells assessed as thermal stability by measuring shift in temperature at 60 uM pretreated with proteasome inhibitor MG132 for 1 hr followed by compound addition incubated for 2 hrs by cellular thermal shift based Western blot analysis. The format is cell-based. Summed up: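 Cellular thermal shift: cells suspended at 1.5 × 10⁶/mL and pretreated with MG-132 (5 μM, 1 h), then given 60 μM compound for 2 h with a DMSO control. Cells were lysed in RIPA with cocktail for 1 h. Supernatant aliquots were heated 6 min at 45, 48, 51, 54, 57 and 60 °C and centrifuged 15 min. Soluble protein was immunoblotted; bands quantified by densitometry; three independent experiments.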

Assay [10] concerns the target T1, Protein cereblon/Histone-lysine N-methyltransferase EZH2 (Homo sapiens). The assay can be described thus: PROTAC activity at CRBN E3 ligase/EZH2 in PRC2 complex in human WSUDLCL2 cells assessed as downregulation of EZH2 expression at 1 uM pretreated with MG-132 for 4 hrs followed by compound addition and measured after 48 hrs by Western blot analysis. The format is cell-based. Summed up: (§4)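 WSU-DLCL-2 cells pretreated 4 h with the named inhibitor, then compound added and incubated a further 48 h. EZH2, SUZ12, EED and RbAp48 measured by western blot (nitrocellulose transfer, skim-milk block, primary antibody overnight at 4 °C, chemiluminescent detection).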

For assay [11] the target is unchanged. The assay can be described thus: PROTAC activity at CRBN E3 ligase/EZH2 in PRC2 complex in human WSUDLCL2 cells assessed as downregulation of EZH2 expression at 1 uM pretreated with EPZ6438 for 4 hrs followed by compound addition and measured after 48 hrs by Western blot analysis. The format is cell-based. Summed up:
as §4

Assay [12] shares this target. Kind of assay: PROTAC activity at CRBN E3 ligase/EZH2 in PRC2 complex in human WSUDLCL2 cells assessed as downregulation of RbAp48 expression at 1 uM pretreated with lenalidomide for 4 hrs followed by compound addition and measured after 48 hrs by Western blot analysis. The format is cell-based. Summed up:
as §4

Assay [13] shares this target. The assay can be described thus: PROTAC activity at CRBN E3 ligase/EZH2 in PRC2 complex in human WSUDLCL2 cells assessed as induction of SUZ12 degradation incubated for 48 hrs by Western blot analysis. The format is cell-based. The note with it: dose 1-10 µM. Summed up: as §3
For assay [14] the target is unchanged. The assay can be described thus: PROTAC activity at CRBN E3 ligase/EZH2 in PRC2 complex in human WSUDLCL2 cells assessed as downregulation of RbAp48 expression at 1 uM pretreated with MLN4924 for 4 hrs followed by compound addition and measured after 48 hrs by Western blot analysis. The format is cell-based. Summed up:
as §4

The target is the same in assay [15]. The assay can be described thus: PROTAC activity at CRBN E3 ligase/EZH2 in PRC2 complex in human WSUDLCL2 cells assessed as downregulation of SUZ12 expression at 1 uM pretreated with GSK126 for 4 hrs followed by compound addition and measured after 48 hrs by Western blot analysis. The format is cell-based. Summed up: as §4
Assay [16] has the same target. Kind of assay: PROTAC activity at CRBN E3 ligase/EZH2 in PRC2 complex in human WSUDLCL2 cells assessed as downregulation of RbAp48 expression at 1 uM pretreated with EED226 for 4 hrs followed by compound addition and measured after 48 hrs by Western blot analysis. The format is cell-based. Summed up:
as §4

Assay [17] has the same target. The assay can be described thus: PROTAC activity at CRBN E3 ligase/EZH2 in PRC2 complex in human WSUDLCL2 cells assessed as effect on RbAp48 mRNA expression at 1 uM incubated for 48 hrs by RT-qPCR analysis. The format is cell-based. Summed up:
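WSU-DLCL-2 cells treated 48 h with 1 μM compound. Total RNA extracted with Trizol and reverse-transcribed. SYBR qPCR run as 95 °C 30 s, then 40 cycles of 95 °C 6 s and 60 °C 20 s. PRC2 subunit mRNA normalized to the DMSO-treated group; mean SD, t-test.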

Calls of active or inactive are those of the source. The rule behind the calls is not given here.

T1 sequence (Q15910 whole entry, looked up): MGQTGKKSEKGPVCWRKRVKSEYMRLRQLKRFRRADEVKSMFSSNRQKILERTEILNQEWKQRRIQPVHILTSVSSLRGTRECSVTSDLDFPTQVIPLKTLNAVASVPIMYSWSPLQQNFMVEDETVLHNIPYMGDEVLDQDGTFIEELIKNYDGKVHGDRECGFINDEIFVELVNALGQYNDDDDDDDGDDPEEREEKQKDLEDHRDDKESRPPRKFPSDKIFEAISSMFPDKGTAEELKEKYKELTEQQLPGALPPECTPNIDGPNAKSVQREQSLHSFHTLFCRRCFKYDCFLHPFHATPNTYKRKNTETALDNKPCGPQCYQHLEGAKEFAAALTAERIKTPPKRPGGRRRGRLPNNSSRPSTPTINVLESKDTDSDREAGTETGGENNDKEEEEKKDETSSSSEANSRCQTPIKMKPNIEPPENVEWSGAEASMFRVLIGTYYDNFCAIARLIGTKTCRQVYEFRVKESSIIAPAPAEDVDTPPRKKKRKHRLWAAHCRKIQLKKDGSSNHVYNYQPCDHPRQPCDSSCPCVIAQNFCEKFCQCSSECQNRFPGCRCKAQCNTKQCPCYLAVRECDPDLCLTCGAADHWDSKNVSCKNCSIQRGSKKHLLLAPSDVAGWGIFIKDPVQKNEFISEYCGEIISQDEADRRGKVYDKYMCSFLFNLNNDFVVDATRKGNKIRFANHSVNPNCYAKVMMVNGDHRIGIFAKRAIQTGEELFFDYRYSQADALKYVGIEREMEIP
T1 sequence (Q96SW2 whole entry, looked up): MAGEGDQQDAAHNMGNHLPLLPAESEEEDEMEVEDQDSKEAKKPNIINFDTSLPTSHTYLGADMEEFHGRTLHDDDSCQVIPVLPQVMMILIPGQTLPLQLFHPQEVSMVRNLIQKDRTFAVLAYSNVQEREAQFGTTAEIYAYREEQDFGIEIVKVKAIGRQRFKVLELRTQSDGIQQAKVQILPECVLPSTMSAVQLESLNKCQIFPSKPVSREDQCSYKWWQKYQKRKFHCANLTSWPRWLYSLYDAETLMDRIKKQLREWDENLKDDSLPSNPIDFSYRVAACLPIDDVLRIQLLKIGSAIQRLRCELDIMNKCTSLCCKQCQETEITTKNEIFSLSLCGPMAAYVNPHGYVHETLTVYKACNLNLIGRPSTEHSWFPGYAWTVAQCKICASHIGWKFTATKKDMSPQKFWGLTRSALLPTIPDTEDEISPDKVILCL
Histone-binding protein RBBP4 (Homo sapiens), sequence (Q09028 whole entry): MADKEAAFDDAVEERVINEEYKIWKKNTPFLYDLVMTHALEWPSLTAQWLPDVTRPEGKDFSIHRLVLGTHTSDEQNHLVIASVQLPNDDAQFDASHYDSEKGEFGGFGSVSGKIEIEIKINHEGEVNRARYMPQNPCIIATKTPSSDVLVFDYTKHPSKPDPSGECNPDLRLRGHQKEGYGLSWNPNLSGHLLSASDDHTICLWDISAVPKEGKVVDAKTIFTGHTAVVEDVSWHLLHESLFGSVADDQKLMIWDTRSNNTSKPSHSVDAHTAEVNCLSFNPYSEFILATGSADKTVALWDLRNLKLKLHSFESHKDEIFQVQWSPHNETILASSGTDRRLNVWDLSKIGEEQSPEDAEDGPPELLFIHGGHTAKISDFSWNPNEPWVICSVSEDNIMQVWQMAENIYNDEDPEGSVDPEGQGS

Regarding `CCN(c1cc(-c2ccc(CN3CCN(CCCCCCCOc4cccc5c4C(=O)N(C4CCC(=O)NC4=O)C5=O)CC3)cc2)cc(C(=O)NCc2c(C)cc(C)[nH]c2=O)c1C)C1CCOCC1` (configuration not stated), the result in assay [1], in assay [9], in [10], in assay [11], in [12] and in assay [14] was inactive. Besides, the outcome in assay [15] and in assay [17] was inactive. Further, the result in assay [2], in assay [3], in assay [4], in assay [5], in [6] and in assay [7] was Active. Also, the result in assay [16] was Active. For the same compound, the Activity in assay [8] was 83%; in [13], “Dose-Dependent Effect”.
